# From ChEMBL document CHEMBL6087409, “Synthesis of α-fluorocinnamate derivatives as novel cathepsin S inhibitors with in vitro antiproliferative activity against pancreatic cancer cells” (Bioorg Med Chem, 2024)
# pEC50, pIC50: −log10 of the molar value. Active and inactive are the calls of the source. No cut-off for these calls is given here.
# Experiments:
# [1] = Thiol reactivity of compound in phosphate buffer with N-acetyl cysteine at pH 7.4 assessed as micheal adduct formation measured after 24 hrs by 19F-NMR spectroscopic analysis; format: physicochemical; conditions: pH 7.4, 24 h
# [2] = Thiol reactivity of compound in phosphate buffer with N-acetyl cysteine at pH 7.4 assessed as micheal adduct formation by measuring conversion rate measured after 24 hrs by HPLC-MS analysis; format: physicochemical; conditions: pH 7.4, 24 h
# [3] = test system: Severe acute respiratory syndrome coronavirus 2; test: Inhibition of recombinant SARS-CoV-2 main protease using Dabcyl-KTSAVLQSGFRKME-Edans as substrate assessed as reduction in proteolytic activity at 20 uM preincubated for 10 mins followed by substrate addition and measured after 10 mins by FRET-based enzymatic cleavage assay relative to control; conditions: time 20.0 min
# Procedure, shortened: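 Recombinant SARS-CoV-2 Mpro at 50 nM final, with 25 µM final substrate and 20 µM final compound, in 20 mM Tris pH 7.5, 0.1 mM EDTA, 1 mM DTT, 200 mM NaCl. Substrate cleavage was followed at 25 °C as rising Edans fluorescence (ex 335/em 493 nm) after release of the Dabcyl quencher.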
# [4] = Inhibition of recombinant SARS-CoV-2 main protease using Dabcyl-KTSAVLQSGFRKME-Edans as substrate assessed as reduction in proteolytic activity preincubated for 10 mins followed by substrate addition and measured after 10 mins by FRET-based enzymatic cleavage assay; parameters: species or system Severe acute respiratory syndrome coronavirus 2
# Human coronavirus OC43 = test: Antiviral activity against HCoV-OC43 infected in human HCT-8 cells preincubated with cell for 1 hrs followed by viral infection and measured after 72 hrs by focus forming reduction assay; format: functional, organism-based; conditions: Betacoronavirus 1, HCT-8
# [5] = target: Procathepsin L (Homo sapiens) (UniProt P07711); test: Inhibition of human cathepsin L using Z-phe-Arg-AMC as substrate at 20 uM by FRET-based enzymatic cleavage assay relative to control
# CAPAN-1 = test: Cytotoxicity against human CAPAN-1 cells assessed as inhibition of cell growth incubated for 5 days by MTS assay; conditions: CAPAN-1, 120 h
# BXPC-3 = test: Cytotoxicity against human BXPC-3 cells assessed as inhibition of cell growth incubated for 5 days by MTS assay; conditions: BXPC-3, 120 h
# [6] = target: Cathepsin B (Homo sapiens) (UniProt P07858); test: Inhibition of human cathepsin B using Z-phe-Arg-AMC as substrate at 20 uM by FRET-based enzymatic cleavage assay relative to control
# [7] = Thiol reactivity of compound in phosphate buffer with N-acetyl cysteine at pH 7.4 assessed as micheal adduct formation by measuring conversion rate measured after 1 hrs by HPLC-MS analysis; format: physicochemical; conditions: pH 7.4, 1 h
# Procedure, shortened: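 Compound with 1.1 equiv N-acetylcysteine in PBS pH 7.4 containing 10% ACN, stirred 1 h at 37 °C. The mixture was concentrated under reduced pressure, and consumption of starting material and adduct formation were followed by HPLC-MS.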
# Procathepsin L (Homo sapiens), sequence (P07711 114-333 limits assumed): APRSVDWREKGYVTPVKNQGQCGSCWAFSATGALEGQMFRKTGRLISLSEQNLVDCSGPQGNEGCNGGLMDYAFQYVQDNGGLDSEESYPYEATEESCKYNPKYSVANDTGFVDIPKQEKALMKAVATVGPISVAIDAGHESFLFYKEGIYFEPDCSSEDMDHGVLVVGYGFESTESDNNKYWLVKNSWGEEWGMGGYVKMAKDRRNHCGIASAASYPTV
compound,measurement,setting,value
CCOC(=O)/C(F)=C/c1ccc(N)cc1,Activity,[1],Active
CCOC(=O)/C=C/c1ccc(NC(=O)[C@H](Cc2ccccc2)NC(=O)OCc2ccccc2)cc1,Activity,[2],70%
same,inhibition,[3],40%
CCOC(=O)/C=C/c1ccc(NC(=O)[C@H](Cc2ccccc2)NC(=O)OCc2c[nH]c3ccccc23)cc1,inhibition,[3],60%
same,pIC50,[4],4.91
same,pEC50,Human coronavirus OC43,5.04
CCOC(=O)/C(F)=C/c1ccc(NC(=O)[C@H](Cc2ccccc2)NC(=O)OCc2ccccc2)cc1,inhibition,[5],inactive
same,pIC50,CAPAN-1,4.39
same,pIC50,BXPC-3,4.59
CCOC(=O)/C(F)=C/c1ccc(NC(=O)[C@H](Cc2ccccc2)NC(=O)OCc2c[nH]c3ccccc23)cc1,inhibition,[5],29%
same,pIC50,CAPAN-1,4.68
same,inhibition,[6],20%
same,pIC50,BXPC-3,5.24
same,Activity,[7],~ 80%
CCOC(=O)/C(F)=C/c1ccc(NC(=O)[C@H](Cc2ccccc2)NC(=O)c2cc3ccccc3[nH]2)cc1,inhibition,[5],inactive
same,pIC50,CAPAN-1,4.55
same,pIC50,BXPC-3,4.85
